Source: PubChem
Apaf-1 inh = blocks human Apaf-1 apoptosome activity. O14727. reconstituted apoptosome caspase-3 activity, DEVD-Rh110 fluorescence. inhibition, % at 20 µM. hit rate 0.71% among 330,000. AID 489030; active = inhibition of at least 40% at 20 µM;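 note: plate controls were DMSO wells for no effect and DEVD-CHO caspase inhibitor wells for full effect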
Target sequence (O14727 whole entry, looked up): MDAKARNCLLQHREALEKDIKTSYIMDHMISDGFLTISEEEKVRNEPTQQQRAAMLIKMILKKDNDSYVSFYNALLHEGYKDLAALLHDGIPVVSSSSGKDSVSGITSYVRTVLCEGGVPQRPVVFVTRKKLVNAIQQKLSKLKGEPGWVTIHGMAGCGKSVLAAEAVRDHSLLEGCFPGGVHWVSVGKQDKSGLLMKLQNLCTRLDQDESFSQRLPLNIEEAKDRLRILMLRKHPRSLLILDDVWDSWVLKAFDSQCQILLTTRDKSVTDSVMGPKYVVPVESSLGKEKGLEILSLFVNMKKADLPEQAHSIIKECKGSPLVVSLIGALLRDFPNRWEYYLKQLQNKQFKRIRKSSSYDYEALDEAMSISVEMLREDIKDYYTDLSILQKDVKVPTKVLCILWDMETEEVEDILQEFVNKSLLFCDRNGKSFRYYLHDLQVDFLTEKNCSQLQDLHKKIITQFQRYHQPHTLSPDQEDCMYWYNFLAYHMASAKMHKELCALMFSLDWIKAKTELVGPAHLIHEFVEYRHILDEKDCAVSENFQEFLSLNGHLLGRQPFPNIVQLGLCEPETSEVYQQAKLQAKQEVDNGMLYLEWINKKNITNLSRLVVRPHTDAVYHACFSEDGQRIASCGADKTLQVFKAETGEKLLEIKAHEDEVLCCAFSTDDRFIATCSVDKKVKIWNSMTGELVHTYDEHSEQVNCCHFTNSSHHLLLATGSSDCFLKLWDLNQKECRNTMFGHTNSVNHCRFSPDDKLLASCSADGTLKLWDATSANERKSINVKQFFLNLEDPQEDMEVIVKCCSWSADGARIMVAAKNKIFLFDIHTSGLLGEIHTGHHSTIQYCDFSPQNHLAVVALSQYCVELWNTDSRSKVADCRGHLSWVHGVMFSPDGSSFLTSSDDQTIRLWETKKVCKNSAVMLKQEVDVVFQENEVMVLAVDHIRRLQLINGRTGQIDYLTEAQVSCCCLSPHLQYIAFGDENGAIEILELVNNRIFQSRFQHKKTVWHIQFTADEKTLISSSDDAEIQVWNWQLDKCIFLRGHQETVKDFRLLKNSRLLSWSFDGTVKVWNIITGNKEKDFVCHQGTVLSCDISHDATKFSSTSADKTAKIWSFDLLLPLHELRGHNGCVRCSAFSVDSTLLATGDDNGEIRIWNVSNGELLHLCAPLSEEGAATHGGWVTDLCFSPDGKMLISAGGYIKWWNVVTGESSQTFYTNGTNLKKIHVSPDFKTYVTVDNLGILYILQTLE
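Material: cell-free apoptosome with Apaf-1, procaspase-3 and caspase-9; Buffer or medium: Hepes pH 7.5 with detergent and BSA; Reagent: cytochrome c trigger plus (Z-DEVD)2-Rh110 caspase-3 substrate; Times: compound with Apaf-1, dATP, procaspase-3 30 min, then 50 min reaction, room temperature; Technique: Rh110 fluorescence intensity.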
MPTP block = blocks calcium-induced mitochondrial swelling. isolated mouse mitochondria, Ca2+ swelling absorbance, 30 min. inhibition, % at 10 µM. hit rate 1.4% among 360,000. AID 602449;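 active = inhibition of 50% or more, scaled per plate between neutral and stimulator controls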;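 note: 0% = DMSO wells given calcium and 100% = 1 mM EGTA wells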
MIN6 prolif = inducers of beta-cell replication in MIN6 cells; AID 2380; MIN6 cells proliferation, ATPlite luminescence, 48 h; cells starved in 0.2% serum; 100% = growth in 10% serum; hit rate 0.29% among 330,000; proliferation, % at 10 µM;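 active = compounds whose signal lies at least 3.5 SD above the mean of all wells on their plate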;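 note: 0% = DMSO-treated cells in low-serum medium and 100% = 10% serum control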
hiPSC survival = enhancers of human iPSC single-cell survival; hiPSC single-cell survival, ATPlite luminescence; 100% = ROCK inhibitor wells, 0% = DMSO; AID 602274; hit rate 0.044% among 360,000; survival enhancement, % at 20 µM; in the data active = survival enhancement above about 18%;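 note: cells exposed to compounds for 16 hours before the ATP read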
UBC13 polyUb = blocks human UBC13 polyubiquitin chain formation; inhibition, % at 20 µM; hit rate 0.47% among 330,000; TR-FRET; AID 485273; P61088; in the data active = inhibition above about 45%, passing the limit was not always enough
Granule exo inh = blocks lytic granule exocytosis; TALL-104 LAMP-1 surface exposure, flow cytometry; cells stimulated with thapsigargin and PMA; inhibition, % at 10 µM; hit rate 0.66% among 360,000;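 active = inhibition above about 55%, limit read from the data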
Apaf-1 inh conf2 = Apaf-1 inhibition, single-dose confirmed; shares compounds with Apaf-1 inh; reconstituted apoptosome, caspase-3 DEVD-Rh110 fluorescence; inhibition, % at 20 µM; hit rate 25% among 1,800; AID 504614;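 active = mean inhibition of at least 40% at 20 µM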;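 note: plate controls were DMSO wells for no effect and DEVD-CHO caspase inhibitor control wells for full effect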
Rh110 interf inh = counter-screen for Apaf-1 inhibitors: fluorescence interference | activation (fluorescence interference), % at 20 µM | Rh110 fluorescence interference, quenched caspase reaction | 1,800 tested, under 10 active | shares compounds with Apaf-1 inh;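 active = signal rise of 40% or more at 20 µM, treated as a fluorescence artifact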
Fluor interf inh = shows fluorescence interference in the Apaf-1 inhibitor assay format; shares compounds with Apaf-1 inh; fluorescence interference counterscreen, Apaf-1 assay format; IC50, µM; 460 tested, under 10 active; call rule not given here
* marks the source's active call; other numbers are inactive results. Hits are enriched below; roughly 3% of the tested compounds scored in any of these assays.

What do the screens show for `Cc1cc(=O)c2ccccc2n1CC(=O)NCc1ccccc1`?
Apaf-1 inh: 1; MPTP block: 3; MIN6 prolif: -1; hiPSC survival: -2; UBC13 polyUb: -7; Granule exo inh: -4

Results for Nc1ccc2c(c1)C(=O)C(=O)c1ccccc1-2 ?
Apaf-1 inh: 98*; MPTP block: 3; MIN6 prolif: -4; hiPSC survival: -6; UBC13 polyUb: -359; Granule exo inh: 51; Apaf-1 inh conf2: 99*; Rh110 interf inh: 2; Fluor interf inh: >100

What do the screens show for `O=C(c1ccc([N+](=O)[O-])o1)N(Cc1nnc(-c2ccccc2Cl)o1)C1CC1`?
Apaf-1 inh: 51*; MPTP block: -2; MIN6 prolif: 0; hiPSC survival: 0; UBC13 polyUb: 35; Granule exo inh: 0; Apaf-1 inh conf2: 41*; Rh110 interf inh: 5; Fluor interf inh: >100

Results for COc1ccc2sc(-c3ccccc3OC)c(C#CC(C)(C)O)c2c1 ?
Apaf-1 inh: 5; MPTP block: 2; MIN6 prolif: -7; hiPSC survival: -1; UBC13 polyUb: 12; Granule exo inh: -16

Results for CN(C(=O)c1ccccc1)C1c2c(ccc3ccccc23)OCC1CO (configuration not stated) ?
Apaf-1 inh: 8; MPTP block: -1; MIN6 prolif: 0; hiPSC survival: 0; UBC13 polyUb: 4; Granule exo inh: -10

Results for CC1(OC(=O)C2CCCC2)C(=O)C=C2C=C(c3ccsc3)N(CCCCO)C=C2C1=O (configuration not stated) ?
Apaf-1 inh: 54*; MPTP block: 0; MIN6 prolif: 2; hiPSC survival: -1; UBC13 polyUb: -80; Granule exo inh: -4; Apaf-1 inh conf2: 36; Rh110 interf inh: 0

Results for CCn1c2ccccc2c2nnc(SCC(=O)c3c(N)n(C)c(=O)n(C)c3=O)nc21 ?
Apaf-1 inh: 54*; MPTP block: -1; MIN6 prolif: 1; hiPSC survival: 0; UBC13 polyUb: -6; Granule exo inh: -1; Apaf-1 inh conf2: 12; Rh110 interf inh: 8

Results for C[C@H](CO)N1C[C@H](C)[C@@H](CN(C)CC2CC2)Oc2c(NC(=O)Cc3ccccc3)cccc2C1=O ?
Apaf-1 inh: 8; MPTP block: 0; MIN6 prolif: 3; hiPSC survival: -2; UBC13 polyUb: -9; Granule exo inh: -9

What do the screens show for `O=C1c2ccccc2-c2nnc(-c3ccc(F)cc3)cc21`?
Apaf-1 inh: 78*; MPTP block: 2; MIN6 prolif: -5; hiPSC survival: -2; UBC13 polyUb: -56; Granule exo inh: 2; Apaf-1 inh conf2: 9; Rh110 interf inh: 2

Results for COc1ccc(CNCCNC(=O)c2nonc2N)cc1OC ?
Apaf-1 inh: 0; MPTP block: 0; MIN6 prolif: -2; hiPSC survival: -1; UBC13 polyUb: -7; Granule exo inh: -1

What do the screens show for `COC(=O)CSC1=NS(=O)(=O)c2ccccc21`?
Apaf-1 inh: 3; MPTP block: -2; MIN6 prolif: -1; hiPSC survival: -3; UBC13 polyUb: 11; Granule exo inh: 2

What do the screens show for `CC(=O)c1cccc(S(=O)(=O)N2CCn3cccc3C2C)c1` (configuration not stated)?
Apaf-1 inh: 10; MPTP block: -2; MIN6 prolif: -2; hiPSC survival: 0; UBC13 polyUb: -3; Granule exo inh: -5

What do the screens show for `O=c1[nH]c(C2CCN(S(=O)(=O)c3ccc(C(F)(F)F)cc3)CC2)nc2c1nnn2Cc1ccc(F)cc1`?
Apaf-1 inh: 41*; MPTP block: 0; MIN6 prolif: -7; hiPSC survival: 0; UBC13 polyUb: 0; Granule exo inh: -10; Apaf-1 inh conf2: 30; Rh110 interf inh: -10

Results for Cc1ccc(S(=O)(=O)N2CCN(C(=O)COC(=O)Cc3ccc(Cl)cc3)CC2)c(C)c1 ?
Apaf-1 inh: 3; MPTP block: -2; MIN6 prolif: 3; hiPSC survival: 0; UBC13 polyUb: 15; Granule exo inh: -1

What do the screens show for `Clc1ccc2c(N/N=C/c3cccnc3)ccnc2c1`?
Apaf-1 inh: 8; MPTP block: -1; MIN6 prolif: -6; hiPSC survival: -2; UBC13 polyUb: 1; Granule exo inh: 48

How did CC(C)[C@H](NC(=O)N1CCC(Cc2ccccc2)CC1)C(=O)O do in these assays?
Apaf-1 inh: 42*; MPTP block: -1; MIN6 prolif: -4; hiPSC survival: 0; UBC13 polyUb: 2; Granule exo inh: 1; Apaf-1 inh conf2: 13; Rh110 interf inh: 3

How did O=C(c1cnn2c(C(F)F)cc(-c3ccccc3)nc12)N1CCN(Cc2ccc3c(c2)OCO3)CC1 do in these assays?
Apaf-1 inh: 29; MPTP block: -1; MIN6 prolif: -2; hiPSC survival: 0; UBC13 polyUb: 7; Granule exo inh: 2

How did O=C(NC1(O)C(=O)c2ccccc2C1=O)c1ccccc1 do in these assays?
Apaf-1 inh: 94*; MPTP block: -1; MIN6 prolif: -2; hiPSC survival: -1; UBC13 polyUb: -51; Granule exo inh: 3; Apaf-1 inh conf2: 96*; Rh110 interf inh: 2; Fluor interf inh: >100

What do the screens show for `O=C(CCC(=O)OCC(=O)c1ccc(C(F)(F)F)cc1)OCC(=O)c1ccc(C(F)(F)F)cc1`?
Apaf-1 inh: -17; MPTP block: -1; MIN6 prolif: -1; hiPSC survival: 1; UBC13 polyUb: -13; Granule exo inh: 10

What do the screens show for `COc1cc(/C=C2/C(=O)N(c3ccc(Br)cc3)N=C2C)cc(OC)c1OC`?
Apaf-1 inh: 94*; MPTP block: 32; MIN6 prolif: -5; hiPSC survival: 0; UBC13 polyUb: -44; Granule exo inh: -3; Apaf-1 inh conf2: 7; Rh110 interf inh: 1

What do the screens show for `OC(CN1CCN(c2cccc(Cl)c2)CC1)c1ccccc1` (configuration not stated)?
Apaf-1 inh: 5; MPTP block: 0; MIN6 prolif: -4; hiPSC survival: 0; UBC13 polyUb: 8; Granule exo inh: -12

How did C=CC[C@@H](Cc1ccc(F)cc1)C(=O)OC[C@@H]1CCCN1C(=O)[C@@H](CC=C)CC(=O)N[C@@H](CO)Cc1ccccc1 do in these assays?
Apaf-1 inh: 40*; MPTP block: 2; MIN6 prolif: -5; hiPSC survival: 3; UBC13 polyUb: 3; Granule exo inh: -3; Apaf-1 inh conf2: 18; Rh110 interf inh: 11

How did COc1ccccc1NC(=O)C1CCCN(S(=O)(=O)c2ccc(-n3cnnn3)cc2)C1 (configuration not stated) do in these assays?
Apaf-1 inh: 2; MPTP block: -1; MIN6 prolif: -3; hiPSC survival: 2; UBC13 polyUb: 0; Granule exo inh: -8
